# Screens as filed in PubChem BioAssay.
# sdo1 growth = compounds rescuing growth of sdo1-depleted yeast, bone marrow failure model. S. cerevisiae sdo1-depleted JHY4D growth rescue, OD600 30 h; stronger effect = higher value; pdr5 snq2 efflux-pump mutant strain. z-score at 10 µM. actives 0.21% (n = 140,000). AID 817;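 active = z-score above 3 at both the 24 hr and the 30 hr optical density reads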;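 note: z-score against mean and SD of all compound wells on the same plate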
# BB579 growth dn = chemicals that inhibit yeast BB579 growth in restrictive medium (lifespan-shortening candidates). AID 804. inhibition, % at 10 µM. actives 0.51% (n = 140,000). S. cerevisiae BB579 growth, OD615, 48 h;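 active = inhibition above a set limit, 3 SD over the mean compound inhibition, cut at about 44% in these data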
#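 Test system: S. cerevisiae DeaD strain BB579 yeast; Medium: restrictive CSMM-D medium; Compound: one dose, 10 µM compound with 0.25% DMSO; Incubation: 4 h cell preincubation, 48 h compound exposure, 30 °C humidified; Signal: OD at 615 nm; Benchmarks: amphotericin B at 10 µg/mL as positive control.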
# Yeast lifespan up = yeast lifespan extension; S. cerevisiae growth with nicotinamide, OD615; deaD strain in restrictive glucose medium; inhibition of the nicotinamide effect, % at 10 µM; actives 0.68% (n = 130,000); AID 775;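 active = inhibition above a set limit, placed 3 SD over the median of all compounds, cut at about 26% in these data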;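 note: 0% = nicotinamide-treated wells and 100% = cells grown without nicotinamide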
#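 Material: Modified budding yeast, DeaD strain | Medium: Restrictive glucose medium | Probe or stimulus: 1.5 mM nicotinamide | Dosing: Single dose 10 µM compound, 0.25% DMSO | Times: 48 h at 30 °C | Technique: OD615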
# RAM inhibit = inhibitors of the yeast RAM network; inhibition, % at 50 µM; S. cerevisiae dse1pr::URA3 reporter, 5-FOA growth OD615, 2 d; analog-sensitive cbk1-as2 kinase mutant strain; actives 1.8% (n = 190,000);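 active = inhibition above a set limit, 3 SD over mean compound inhibition, cut at about 8.4% in these data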;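 note: 0% = DMSO-only wells with no growth and 100% = 10 µM 1-NA-PP1 full growth; inhibition rescues growth on 5-FOA so higher OD means more RAM inhibition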
# The depositor's hits bear a star; · = not tested or not shown. This is a sample that favours compounds with a hit; in the whole collection about 2.7% have one here.
SMILES,sdo1 growth,BB579 growth dn,Yeast lifespan up,RAM inhibit
O=C(C1=C[C@@H](c2ccc(C(F)(F)F)cc2)C[C@@H](OCc2ccc(CO)cc2)O1)N1CCOCC1,·,·,·,9.0*
O=C(CC(Nc1cccc(Cl)c1Cl)C(=O)OCC(=O)c1cccs1)c1ccccc1 (stereo not drawn),0.58,-3,-5,9.0*
CS(=O)(=O)N(CC(=O)NCCSCc1cccc(Cl)c1)c1ccc2c(c1)OCO2,-0.28,-4,-6,0
COc1ccccc1-c1noc(-c2cc(OC)c(OC)c(OC)c2)n1,-1.5,-28,-8,6
COc1ccc(C=O)cc1COc1c(F)c(F)cc(F)c1F,-0.77,6,-4,2
COc1cc2nc3c4ccccc4n(CC#N)c3nc2cc1OC,0.24,-18,-15,8.4*
CC[n+]1c(/C=C2\C=C(C)CC(C)(C)C2)sc2ccccc21,-1,-15,40*,2
N#C/C(=C\c1ccc(Sc2ccccc2)o1)c1nc2ccccc2[nH]1,-0.09,-69,2,7
CCC(=O)Nc1cccc(C(=O)/C=C/c2cc(Br)ccc2OC)c1,-2.2,-29,-9,9.6*
Cc1cccc(OCc2nnc(SCC(=O)Nc3ccc(C)c(C)c3)o2)c1,-1.2,-23,·,8
Cc1cc(C)c(NC(=O)CCn2nnc3ccccc32)c(C)c1,·,·,·,1
Oc1ccccc1/C=N/n1cnnc1,0.18,7,-13,0
CN=c1scc(C)n1/N=C/c1ccc(O)cc1O,-0.97,-32,-28,2
O=c1c2c3c(sc2n2cnnc2n1CCc1ccccc1)CCCC3,-0.54,-56,-11,8.9*
CC(=O)O[C@]1(C(C)=O)CC[C@H]2[C@@H]3C=C(Cl)C4=CC(=O)CC[C@]4(C)[C@H]3CC[C@@]21C,-0.19,-18,2,8.8*
c1ccc(C2=NNC(=NCc3ccc4c(c3)OCO4)SC2)cc1,-0.05,-31,-3,9.0*
CCCOc1cccc(C(=O)O)c1,-0.15,16,-3,-1
Cc1cc(C)cc(NC(=O)CN2CCC(NC(=O)Cc3ccccc3)CC2)c1,0.63,-5,27*,0
Cc1cccc(N2C(=O)/C(=C\c3ccc(OC(F)F)cc3)c3ccccc3C2=O)c1,-0.99,-27,47*,5
CN(C)CCNC(=O)COc1ccc(Cl)cc1Cl,0.69,-24,3,2
CCCCOC(=O)n1c(=S)oc2cc(Cl)ccc21,-0.81,98*,-23,-1
O=C(CN(c1cccc([N+](=O)[O-])c1)S(=O)(=O)c1ccccc1)N(Cc1ccccc1)Cc1ccccc1,0.47,-14,-6,8.6*
CCCc1cc(=O)oc2cc(C)c(CN3CCCC3)c(O)c12,0.39,-21,35*,0
CCOc1ccc(-n2c(C)c(C(C)=O)c(C(C)=O)c2C)cc1,-0.43,-23,·,4
CN(C)/N=C/c1c(O)ccc2ccccc12,-0.67,9,-18,-1
SMILES,sdo1 growth,BB579 growth dn,Yeast lifespan up,RAM inhibit
C#CCNC(=O)C1=C[C@@H](c2ccc(Br)cc2)C[C@@H](OCc2ccc(CO)cc2)O1,·,·,·,8
Cc1ccc(CNC(=O)C(=O)NCC2OCCN2C(=O)c2cccs2)cc1 (stereo not drawn),0.12,-7,-3,9.5*
O=C(Nc1nccs1)c1ccccn1,·,·,·,-1
CCN(CC)S(=O)(=O)c1ccc(OC)c(NC(=O)c2cc3c(=O)n4ccccc4nc3s2)c1,-0.03,-15,-1,3
Cc1ccnc2nc(C(=O)NCc3cccs3)nn12,0.65,-28,-10,2
CCc1cc(C(=O)Cc2ccc(F)cc2)c(O)cc1O,-1.2,-43,-4,-2
C=CCn1c(SCC(=O)Nc2ccc3c(c2)OCO3)nnc1-c1ccccc1,-0.8,-55,-9,6
CCCCOC(=O)n1c(=O)oc2cc(S(=O)(=O)N3CCCCC3)ccc21,-0.95,-46,68*,1
CC(C)N=c1scc(-c2cccs2)n1/N=C/c1ccc(O)c(O)c1O,-1.3,96*,2,2
CCCCn1nnc(NC(=O)c2ccc(-c3ccccc3[N+](=O)[O-])o2)n1,·,·,·,2
